ChEMBL document CHEMBL2021777 (J Med Chem, 2012)
Active and inactive are the calls of the source. No cut-off for these calls is given here.

Legend:
[1] = target: Cannabinoid receptor 1 (Homo sapiens) (UniProt P21554); assay: Displacement of [3H]CP55940 from CB1 receptor at 10 uM
[2] = target: Sodium-dependent serotonin transporter (Homo sapiens) (UniProt P31645); assay: Displacement of [3H]Citalopram from SERT at 10 uM
Brain = assay: Half life in CD1 mouse brain at 5 mg/kg, po; assay type: ADME, organism-based; design: dose 5 mg/kg, route oral; conditions: in vivo
Summary of the method: (§1)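 Male CD-1 mice given a single oral gavage dose of 5 mg/kg; plasma and brain concentrations measured over time to derive half-lives, Cmax and Tmax.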

Plasma [3] = assay: Half life in CD1 mouse plasma at 5 mg/kg, po; assay type: ADME, organism-based; design: dose 5 mg/kg, route oral; conditions: in vivo; summary of the method: as §1
[4] = Displacement of radioligand from oxytocin receptor; conditions: concentration not given here
Nucleic Acid = assay: Ratio of drug level in brain to plasma in CD1 mouse at 5 mg/kg, po; assay type: ADME, organism-based; design: dose 5 mg/kg, route oral
Summary of the method: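 Male CD-1 mice, single 5 mg/kg oral gavage dose; brain-to-plasma ratio calculated as Cmax-brain/Cmax-plasma.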

Plasma [5] = assay: Cmax in CD1 mouse plasma at 5 mg/kg, po at 10 mins; assay type: ADME, organism-based; design: dose 5 mg/kg, route oral; conditions: in vivo
Summary of the method: (§2)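 Male CD-1 mice received a single oral gavage dose of 5 mg/kg. Drug levels were measured in brain and plasma over time; Cmax and Tmax were taken from the concentration−time profiles.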

[6] = target: 5-hydroxytryptamine receptor 2A (Homo sapiens) (UniProt P28223); assay: Displacement of [3H]Ketanserin from 5-HT2A at 10 uM
Sequence of 5-hydroxytryptamine receptor 2A (Homo sapiens) (P28223 whole entry): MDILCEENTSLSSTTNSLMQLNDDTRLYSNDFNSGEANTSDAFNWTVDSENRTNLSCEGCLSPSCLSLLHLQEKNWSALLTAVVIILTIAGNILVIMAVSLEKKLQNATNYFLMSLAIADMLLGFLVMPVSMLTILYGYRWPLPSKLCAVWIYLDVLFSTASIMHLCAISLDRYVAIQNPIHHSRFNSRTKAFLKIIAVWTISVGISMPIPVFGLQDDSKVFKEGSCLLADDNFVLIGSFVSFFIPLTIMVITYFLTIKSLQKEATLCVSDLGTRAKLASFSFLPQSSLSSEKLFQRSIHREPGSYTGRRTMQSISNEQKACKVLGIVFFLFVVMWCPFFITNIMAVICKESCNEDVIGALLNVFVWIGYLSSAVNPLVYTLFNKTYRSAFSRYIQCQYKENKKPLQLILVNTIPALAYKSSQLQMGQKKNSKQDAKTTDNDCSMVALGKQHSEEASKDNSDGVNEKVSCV

[7] = target: Vasopressin V1a receptor (Homo sapiens) (UniProt P37288); assay: Displacement of radioligand from Vasopressin V1A receptor; conditions: concentration not given here
Sequence of Vasopressin V1a receptor (Homo sapiens) (P37288 whole entry, looked up): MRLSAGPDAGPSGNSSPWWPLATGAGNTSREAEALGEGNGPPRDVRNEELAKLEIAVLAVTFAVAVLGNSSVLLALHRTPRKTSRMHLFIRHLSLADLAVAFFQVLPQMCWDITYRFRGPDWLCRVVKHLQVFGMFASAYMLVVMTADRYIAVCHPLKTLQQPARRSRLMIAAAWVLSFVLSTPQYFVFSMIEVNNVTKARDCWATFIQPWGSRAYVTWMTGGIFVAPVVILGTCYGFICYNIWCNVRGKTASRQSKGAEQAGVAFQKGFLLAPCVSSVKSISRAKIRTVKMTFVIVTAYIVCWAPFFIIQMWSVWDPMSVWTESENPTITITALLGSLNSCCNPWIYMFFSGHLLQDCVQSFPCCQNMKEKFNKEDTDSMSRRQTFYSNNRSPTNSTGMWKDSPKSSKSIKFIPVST

[8] = Displacement of [3H]PK11195 from PBR at 10 uM
Plasma [9] = assay: Tmax in CD1 mouse plasma at 5 mg/kg, po; assay type: ADME, organism-based; design: dose 5 mg/kg, route oral; conditions: in vivo; summary of the method: as §1
[10] = Cmax in CD1 mouse brain at 5 mg/kg, po at 30 mins; assay type: ADME, organism-based; design: dose 5 mg/kg, route oral; summary of the method: as §2
[11] = target: Alpha-1D adrenergic receptor (Homo sapiens) (UniProt P25100); assay: Inhibition of alpha1D adrenergic receptor at 10 uM by radioligand displacement assay
Sequence of Alpha-1D adrenergic receptor (Homo sapiens) (P25100 whole entry): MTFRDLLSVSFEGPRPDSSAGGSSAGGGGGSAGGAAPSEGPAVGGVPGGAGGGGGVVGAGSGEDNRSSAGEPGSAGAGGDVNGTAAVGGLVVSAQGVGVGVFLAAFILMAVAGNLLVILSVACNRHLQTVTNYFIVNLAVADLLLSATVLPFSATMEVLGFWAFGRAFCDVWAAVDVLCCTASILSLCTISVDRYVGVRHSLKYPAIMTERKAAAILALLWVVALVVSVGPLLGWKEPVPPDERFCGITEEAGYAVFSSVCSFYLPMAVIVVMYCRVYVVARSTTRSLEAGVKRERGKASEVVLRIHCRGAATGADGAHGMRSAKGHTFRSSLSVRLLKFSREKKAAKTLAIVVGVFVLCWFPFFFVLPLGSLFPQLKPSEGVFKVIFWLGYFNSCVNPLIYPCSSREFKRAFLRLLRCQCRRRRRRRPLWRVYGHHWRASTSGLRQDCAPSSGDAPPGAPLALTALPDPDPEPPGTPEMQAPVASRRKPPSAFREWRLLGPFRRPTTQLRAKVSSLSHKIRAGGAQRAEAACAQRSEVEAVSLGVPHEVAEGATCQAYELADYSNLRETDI

[12] = target: Histamine H3 receptor (Homo sapiens) (UniProt Q9Y5N1); assay: Displacement of [3H]alpha-methylhistamine from H3 histamine receptor at 10 uM
Sequence of Histamine H3 receptor (Homo sapiens) (Q9Y5N1 whole entry): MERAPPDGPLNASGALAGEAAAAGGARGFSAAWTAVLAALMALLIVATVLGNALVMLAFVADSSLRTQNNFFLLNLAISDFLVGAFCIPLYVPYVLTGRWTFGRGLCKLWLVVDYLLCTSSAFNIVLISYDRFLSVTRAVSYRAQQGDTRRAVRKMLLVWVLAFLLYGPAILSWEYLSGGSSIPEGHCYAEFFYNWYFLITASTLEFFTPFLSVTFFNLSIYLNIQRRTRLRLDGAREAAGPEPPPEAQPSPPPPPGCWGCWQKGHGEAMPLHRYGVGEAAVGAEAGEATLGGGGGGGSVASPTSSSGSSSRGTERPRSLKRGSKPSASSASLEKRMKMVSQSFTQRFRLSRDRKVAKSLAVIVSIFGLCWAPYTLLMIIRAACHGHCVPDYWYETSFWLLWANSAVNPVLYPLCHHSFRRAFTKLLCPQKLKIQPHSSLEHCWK

[13] = target: Muscarinic acetylcholine receptor M1 (Homo sapiens) (UniProt P11229); assay: Displacement of [3H]QNB from M1 receptor at 10 uM
Sequence of Muscarinic acetylcholine receptor M1 (Homo sapiens) (P11229 whole entry): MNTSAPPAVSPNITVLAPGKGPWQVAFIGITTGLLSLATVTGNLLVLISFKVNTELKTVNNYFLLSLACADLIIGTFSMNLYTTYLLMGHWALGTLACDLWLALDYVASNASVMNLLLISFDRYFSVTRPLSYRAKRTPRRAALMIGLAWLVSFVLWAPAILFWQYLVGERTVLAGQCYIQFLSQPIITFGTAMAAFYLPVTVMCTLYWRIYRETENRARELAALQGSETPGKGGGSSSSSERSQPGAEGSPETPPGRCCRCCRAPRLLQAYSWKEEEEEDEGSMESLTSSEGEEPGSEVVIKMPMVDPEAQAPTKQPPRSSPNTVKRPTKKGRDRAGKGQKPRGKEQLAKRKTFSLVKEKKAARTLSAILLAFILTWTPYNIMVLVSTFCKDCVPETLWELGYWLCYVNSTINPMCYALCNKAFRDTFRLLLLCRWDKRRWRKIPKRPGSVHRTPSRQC

Mus musculus = assay: Antidepressant activity in BALB/cJ mouse assessed as decrease in immobility at 10 mg/kg, po administered 30 mins prior to testing measured for 6 mins by forced swim test; assay type: functional, organism-based; design: dose 10 mg/kg
Summary of the method: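 Male BALB/cJ mice, 8−10 weeks old, housed four per cage on a 12 h light−dark cycle. Drug in injectable water was given by oral gavage (10 mL/kg). After 30 min, each mouse was placed in a glass cylinder with 12 cm of ~23 °C water, and floating immobility was timed over a 6 min trial. Analysis was by ANOVA with Fisher's PLSD post hoc test.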

Plasma [14] = assay: Plasma protein binding in human at 10 uM; assay type: ADME, cell-free
Summary of the method: (§3)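 Binding measured at 10 μM in human plasma and CD-1 mouse plasma; reported as mean percent bound.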

[15] = target: Histamine H4 receptor (Homo sapiens) (UniProt Q9H3N8); assay: Displacement of [3H]Histamine from H4 histamine receptor at 10 uM
Sequence of Histamine H4 receptor (Homo sapiens) (Q9H3N8 whole entry): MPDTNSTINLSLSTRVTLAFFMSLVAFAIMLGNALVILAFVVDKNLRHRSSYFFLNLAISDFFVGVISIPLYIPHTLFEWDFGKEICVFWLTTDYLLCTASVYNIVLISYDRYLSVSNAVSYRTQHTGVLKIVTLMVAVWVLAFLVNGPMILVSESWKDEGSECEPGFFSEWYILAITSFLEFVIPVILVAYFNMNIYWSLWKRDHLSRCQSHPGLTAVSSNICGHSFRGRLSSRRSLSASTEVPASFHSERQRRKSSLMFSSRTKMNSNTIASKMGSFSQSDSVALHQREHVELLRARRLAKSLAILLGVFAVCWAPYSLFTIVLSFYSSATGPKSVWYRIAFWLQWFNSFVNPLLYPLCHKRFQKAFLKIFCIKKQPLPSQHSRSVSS

Plasma [16] = assay: Plasma protein binding in CD1 mouse at 10 uM; assay type: ADME, cell-free; summary of the method: as §3

Sequence of Sodium-dependent serotonin transporter (Homo sapiens) (P31645 whole entry, looked up): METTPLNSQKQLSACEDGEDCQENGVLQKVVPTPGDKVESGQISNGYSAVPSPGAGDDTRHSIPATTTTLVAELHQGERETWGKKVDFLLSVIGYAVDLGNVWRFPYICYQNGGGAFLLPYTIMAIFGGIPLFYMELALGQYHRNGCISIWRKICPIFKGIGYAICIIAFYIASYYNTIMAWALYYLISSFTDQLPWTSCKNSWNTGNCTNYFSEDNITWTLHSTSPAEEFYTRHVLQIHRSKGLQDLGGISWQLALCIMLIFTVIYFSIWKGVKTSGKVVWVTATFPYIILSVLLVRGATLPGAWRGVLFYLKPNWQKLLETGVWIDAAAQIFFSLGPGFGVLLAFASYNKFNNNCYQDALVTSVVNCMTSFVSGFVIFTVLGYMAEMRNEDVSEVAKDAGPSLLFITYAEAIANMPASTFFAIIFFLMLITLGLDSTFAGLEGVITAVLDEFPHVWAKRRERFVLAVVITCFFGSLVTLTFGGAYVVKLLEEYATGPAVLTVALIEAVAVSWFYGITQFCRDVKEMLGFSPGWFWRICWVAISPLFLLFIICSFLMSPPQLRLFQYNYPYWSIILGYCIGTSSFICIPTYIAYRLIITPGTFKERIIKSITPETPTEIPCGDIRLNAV
Sequence of Cannabinoid receptor 1 (Homo sapiens) (P21554 whole entry): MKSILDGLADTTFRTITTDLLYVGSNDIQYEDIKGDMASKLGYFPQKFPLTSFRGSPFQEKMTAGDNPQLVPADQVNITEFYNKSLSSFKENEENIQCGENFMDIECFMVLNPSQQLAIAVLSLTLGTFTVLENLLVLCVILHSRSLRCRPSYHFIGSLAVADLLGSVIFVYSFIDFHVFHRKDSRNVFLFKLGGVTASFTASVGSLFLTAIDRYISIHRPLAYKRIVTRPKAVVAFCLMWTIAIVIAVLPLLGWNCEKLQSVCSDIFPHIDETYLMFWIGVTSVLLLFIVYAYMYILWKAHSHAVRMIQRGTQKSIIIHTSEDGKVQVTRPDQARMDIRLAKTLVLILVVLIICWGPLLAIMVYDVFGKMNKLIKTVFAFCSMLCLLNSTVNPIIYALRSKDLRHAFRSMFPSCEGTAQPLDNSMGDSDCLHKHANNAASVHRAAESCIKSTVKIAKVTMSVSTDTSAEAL

COCC[C@H]1C[C@@H]1c1cncc(OC[C@@H]2CCN2)c1
inhibition [1]: -2% | inhibition [2]: 39.3% | t1/2 (Brain): 2.5 h | t1/2 (Plasma [3]): 2.4 h | inhibition [4]: -1.4% | BPR (Nucleic Acid): 0.37 | Cmax (Plasma [5]): 359 ng/mL | inhibition [6]: 43.7% | inhibition [7]: 30.5% | inhibition [8]: -5.9% | Tmax (Plasma [9]): 0.167 h | Cmax [10]: 133 ng/mL | inhibition [11]: 3.4%

CNC(=O)OCC[C@H]1C[C@@H]1c1cncc(OC[C@@H]2CCN2)c1
inhibition [12]: 5.7% | inhibition [13]: 12.9% | Activity (Mus musculus): Active | PPB (Plasma [14]): 8.4% | inhibition [15]: -8% | inhibition [11]: -2.7% | PPB (Plasma [16]): 23.8%

OCC[C@H]1C[C@@H]1c1cncc(OC[C@@H]2CCN2)c1
inhibition [1]: -3.4% | inhibition [2]: 42.7% | inhibition [4]: 9.4% | inhibition [6]: 34.2% | inhibition [7]: 29.1% | inhibition [8]: 4.7%
